Experiment [1] can be described thus: inhibitors of TNFa-induced NFkB p65 translocation, primary screen, imaging, HUVEC, MLSMR starter and 10KST1 sets (AID 438;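 active means inhibition above 20% together with a positive visual image hit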;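 further: compound added about 3h40 before a 20 min TNFalpha stimulation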;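 on inhibition: signal is the nuclear over cytoplasmic p65 intensity ratio per well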). To be noted: HUVEC TNFa-induced p65 nuclear translocation; cell count: measured here: nuclei count (cytotoxicity indicator), at 2.08 µM; inhibition: at 2 µM, stronger effect = higher value, 0% TNFa-plus-vehicle, 100% no-TNFa wells.
The nature of experiment [2]: inhibitors of mutant huntingtin aggregation, primary screen, imaging, exon1htt(103Q)mCFP cells, high-content imaging (AID 483;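 active means visual image review flags a hit and inhibition of aggregation exceeds 20%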;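 further: compound exposure lasted 3 days before fixation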;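 on nuclei count: percent of the per-plate median nuclei count of sample wells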). As to conditions: exon1htt(103Q)mCFP cell line, aggregate imaging, at 2 µM; inhibition of aggregation: stronger effect = higher value; nuclei count: measured here: cell count, toxicity.
A short description of experiment [3]: inhibitors of E-selectin induction by TNFa, primary screen, imaging, HUVEC, immunofluorescence, MLSMR starter and 10KST1 sets (AID 487).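 On inhibition: signal is fraction of cell area covered by stained E-selectin grains.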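 On nuclei count: 100% = median nuclei count of all wells on the same plate.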 As to conditions: HUVEC TNFalpha-induced E-selectin immunofluorescence imaging, at 2 µM; inhibition: stronger effect = higher value; nuclei count: measured here: cell number, toxicity.
Experiment [4] addresses Voltage-gated potassium channel subunit beta-2 (Rattus norvegicus) (UniProt P62483). The experiment can be described thus: KvBeta enzyme negative modulators, primary screen, biochemical, NADPH fluorescence (AID 622;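 active means fluorescence slope higher than the sample average by over 3 SD, cut at about -0.22 in these data, passing the limit was not always enough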;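 further: slope of raw intensity against log time taken from 70 to 1610 s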). To be noted: recombinant KvBeta, 4-cyanobenzaldehyde reduction, at 10 µM, stronger effect = higher value.
Experiment [5] shares this target. The experiment in a line: KvBeta positive modulators, primary screen, biochemical, NADPH fluorescence (AID 623;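 active means NADPH fluorescence slope more negative than the mean of all samples by about 3 SD, 99.7% confidence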;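 further: fluorescence intensity change per second fitted from 20 to 320 s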). As to conditions: Recombinant KvBeta, NADPH fluorescence decrease slope, 10 min; at 10 µM; stronger effect = lower value.
For experiment [6], the target named is Muscarinic acetylcholine receptor M4 (Homo sapiens) (UniProt P08173). The experiment can be described thus: compounds altering M4/GIRK thallium flux, either direction, primary screen, M4 allosteric agonist project, cell-based, HEK293 M4/GIRK, BTC-AM (AID 625;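 active means fluorescence slope after compound addition differing from the mean of all tested samples at 99.7% confidence, mostly higher but some lower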;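 further: thallium influx through GIRK channels coupled to M4 in HEK293 cells with BTC-AM dye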). To be noted: at 10 µM, actives lie on both sides. The essentials:
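Material: M4/GIRK1/GIRK2 stable HEK293 cell line. Medium: pH 7.3 thallium assay buffer. Dosing: single compound concentration, 10 µM final. Schedule: 1 h dye loading, 2 min kinetic read. Measured by: kinetic fluorescence with BTC-AM dye. Read-out: post-addition slope, 15–24 s, of baseline-normalized fluorescence. Benchmarks: carbachol and DMSO controls.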

Experiment [7] can be described thus: inhibitors of Sendai virus-induced IRF3 signaling, primary screen, TLR/RLR signaling modifier project, cell-based, Sendai virus stimulus, luciferase, 10K MLSCN set (AID 602276;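 active means inhibition at or above 50% at 10 µM; inactive means inhibition below 50%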;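 further: firefly luciferase from ISG56 promoter only with Renilla not read in this screen; 0% = Sendai virus plus DMSO and 100% = medium plus DMSO without virus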). To be noted: HEK293 RL24 IRF3 luciferase reporter, at 10 µM, stronger effect = higher value. (In general: In a reporter assay the amount or activity of a reporter protein is the signal.)
Experiment [8] in a line: inhibitors of poly I:C-induced TLR3 signaling, primary screen, cell-based, poly I:C stimulus, luciferase, 10K MLSCN set (AID 602277;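 active means inhibition of the reporter signal at or above 50%; inactive means inhibition below 50%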). As to conditions: HEK293-TLR3 RL24 IRF3 luciferase reporter, at 10 µM, stronger effect = higher value.

Consider 7 compounds from PubChem BioAssay.

Molecules are shown by their SMILES. Activity calls are given as the source filed them.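 How the source made its calls, unless noted: active means visually confirmed hit in the image check and inhibition above 20%; inconclusive means visually confirmed hit but inhibition not above 20%; inactive means no visual hit in the image check.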

Sequence of Voltage-gated potassium channel subunit beta-2 (Rattus norvegicus) (P62483 whole entry, looked up): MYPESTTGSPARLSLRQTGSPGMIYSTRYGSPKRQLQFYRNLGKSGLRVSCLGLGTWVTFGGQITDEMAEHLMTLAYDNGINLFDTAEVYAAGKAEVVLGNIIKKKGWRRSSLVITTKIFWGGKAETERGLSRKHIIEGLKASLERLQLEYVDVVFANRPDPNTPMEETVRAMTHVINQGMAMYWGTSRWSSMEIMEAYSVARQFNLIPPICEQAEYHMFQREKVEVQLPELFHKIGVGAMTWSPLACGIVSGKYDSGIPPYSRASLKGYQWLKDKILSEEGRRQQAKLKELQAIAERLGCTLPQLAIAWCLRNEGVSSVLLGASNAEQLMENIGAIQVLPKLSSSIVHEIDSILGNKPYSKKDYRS
Sequence of Muscarinic acetylcholine receptor M4 (Homo sapiens) (P08173 whole entry, looked up): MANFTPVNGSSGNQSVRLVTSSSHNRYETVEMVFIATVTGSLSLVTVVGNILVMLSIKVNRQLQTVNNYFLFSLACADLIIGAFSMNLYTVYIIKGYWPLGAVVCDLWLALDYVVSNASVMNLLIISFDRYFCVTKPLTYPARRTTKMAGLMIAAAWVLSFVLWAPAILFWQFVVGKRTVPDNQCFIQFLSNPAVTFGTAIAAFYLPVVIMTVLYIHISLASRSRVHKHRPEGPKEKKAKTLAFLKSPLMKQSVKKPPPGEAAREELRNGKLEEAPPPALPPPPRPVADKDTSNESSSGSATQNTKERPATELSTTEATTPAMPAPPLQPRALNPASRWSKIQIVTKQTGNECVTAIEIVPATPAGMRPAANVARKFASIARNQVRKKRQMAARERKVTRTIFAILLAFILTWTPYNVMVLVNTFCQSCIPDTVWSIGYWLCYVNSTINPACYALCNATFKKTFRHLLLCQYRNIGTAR

A word on the inhibition: it is the relative decrease from the control value, in per cent. Turning to `COc1ccc(CNC(=O)Cn2nc(C(F)(F)F)c3c2CCC3)cc1`, the cell count in experiment [1] worked out at 620. Besides, the inhibition in experiment [1] was -13.3% (inactive); in experiment [3], -56.6% (inactive); in experiment [7], 6.68% (inactive); in experiment [8] it was 19.7% (inactive). Moreover, the inhibition of aggregation in experiment [2] was -8% (inactive). Besides, the nuclei count in experiment [2] was 103%; in experiment [3], 116%. For the same compound, the fluorescence slope in experiment [4] is -0.396 (inactive); in experiment [6], 0.00662 (inactive). In addition, the NADPH fluorescence slope in experiment [5] was -9.3e-05 (inactive).

Regarding `COC(=O)c1[nH]c2ccccc2c1NS(=O)(=O)c1ccc(OC)cc1OC`, the cell count in experiment [1] was 655. In addition, the inhibition in experiment [1] is -11.9% (inactive); in experiment [3] it was -72% (inactive); in experiment [7] it was 19.9% (inactive); in experiment [8], 37.3% (inactive). Besides, the inhibition of aggregation in experiment [2] was 13% (inactive). Besides, the nuclei count amounted to 103% in experiment [2] and 118% in experiment [3]. The fluorescence slope in experiment [4] is -0.524 (inactive); in experiment [6] it was 0.00563 (inactive). The NADPH fluorescence slope in experiment [5] was -0.000111 (inactive).

On to `COCc1cc(C)c2c(N)c(C#N)sc2n1`, for which, in experiment [1], the cell count was 549. The inhibition in experiment [1] was 2.2% (inactive); in experiment [3], 22.2% (inactive); in experiment [7], -19.7% (inactive); in experiment [8] it was -33.5% (inactive). Besides, the inhibition of aggregation in experiment [2] is -26% (inactive). Further, the nuclei count was 60.8% in experiment [2] and 108% in experiment [3]. The fluorescence slope in experiment [4] is -0.324 (inactive); in experiment [6] it was 0.00504 (inactive). Also, the NADPH fluorescence slope in experiment [5] was 2.3e-06 (inactive).

As to `COc1ccccc1-c1c(C)nn2c(N3CCC4(CC3)OCCO4)cc(C)nc12`, the cell count in experiment [1] is 540. For the same compound, the inhibition in experiment [1] is -2.1% (inactive); in experiment [3], -42.2% (inactive); in experiment [7], 13.5% (inactive); in experiment [8] it was 12.2% (inactive). In addition, in experiment [2], the inhibition of aggregation is -9.7% (inactive). In addition, the nuclei count in experiment [2] turned out to be 91.2%; in experiment [3] it was 111%. Moreover, the fluorescence slope was -0.545 (inactive) in experiment [4] and 0.00547 (inactive) in experiment [6]. Moreover, in experiment [5], the NADPH fluorescence slope was -4.6e-05 (inactive).

For `c1ccc2c(-c3nc(C4CCCCC4)no3)cc(-c3ccncc3)nc2c1`, the cell count in experiment [1] turned out to be 570. The inhibition was -12.8% (inactive) in experiment [1], 48.8% (inactive) in experiment [3], 11.5% (inactive) in experiment [7] and 1.56% (inactive) in experiment [8]. The inhibition of aggregation in experiment [2] is 17.4% (inactive). In addition, the nuclei count turned out to be 73.3% in experiment [2] and 58.9% in experiment [3]. Besides, the fluorescence slope in experiment [4] is -0.535 (inactive); in experiment [6], 0.00839 (inactive). Besides, in experiment [5], the NADPH fluorescence slope was -1.6e-05 (inactive).

With `Cn1cnnc1Sc1nc2c(c(=O)n(C)c(=O)n2C)n1C`, the cell count in experiment [1] worked out at 613. For the same compound, the inhibition in experiment [1] is -33.7% (inactive); in experiment [3], -50.7% (inactive); in experiment [7], -1.17% (inactive); in experiment [8] it was 9.62% (inactive). The inhibition of aggregation in experiment [2] was 11.6% (inactive). Besides, the results for the nuclei count in experiment [2] and in experiment [3] were 90.4% and 100%, respectively. The figures for the fluorescence slope in experiment [4] and in experiment [6] were -0.547 (inactive) and 0.00524 (inactive), respectively. In addition, in experiment [5], the NADPH fluorescence slope is 2.3e-05 (inactive).

For `COc1cccc(-n2c(SCC(=O)OC(C)C)nnc2-c2cccnc2)c1`, the cell count in experiment [1] amounted to 402. Further, the inhibition is -3.3% (inactive) in experiment [1], -29.7% (inactive) in experiment [3], 9.67% (inactive) in experiment [7] and 13.7% (inactive) in experiment [8]. Besides, the inhibition of aggregation in experiment [2] is -5.3% (inactive). Moreover, the nuclei count in experiment [2] stood at 96.8%; in experiment [3] it was 113%. The figures for the fluorescence slope in experiment [4] and in experiment [6] were -0.459 (inactive) and 0.00575 (inactive), respectively. In experiment [5], the NADPH fluorescence slope was -4.2e-05 (inactive).
